Our source for the IC50 and Activity values is ChEMBL document CHEMBL1153493, “The marine natural-derived inhibitors of glycogen synthase kinase-3beta phenylmethylene hydantoins: In vitro and in vivo activities and pharmacophore modeling” (Bioorg Med Chem, 2009).

Chain of Glycogen synthase kinase-3 beta (P49841 whole entry): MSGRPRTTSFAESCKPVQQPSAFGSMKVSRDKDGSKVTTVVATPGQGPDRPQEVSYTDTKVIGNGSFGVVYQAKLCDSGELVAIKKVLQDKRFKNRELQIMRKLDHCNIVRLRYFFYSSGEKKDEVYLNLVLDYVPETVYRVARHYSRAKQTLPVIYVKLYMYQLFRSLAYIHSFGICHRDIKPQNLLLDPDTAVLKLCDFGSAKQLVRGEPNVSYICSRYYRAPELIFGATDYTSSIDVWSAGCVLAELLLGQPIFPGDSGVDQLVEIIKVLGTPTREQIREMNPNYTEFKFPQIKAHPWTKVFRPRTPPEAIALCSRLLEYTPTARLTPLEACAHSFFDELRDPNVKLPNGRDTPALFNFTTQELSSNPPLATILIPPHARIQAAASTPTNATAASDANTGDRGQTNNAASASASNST

One assay concerns the target Glycogen synthase kinase-3 beta (Homo sapiens, UniProt P49841). Put plainly: Inhibition of recombinant GSK3-beta by ELISA.
For the molecule `O=C1NC(=O)/C(=C/c2ccc(-c3cccs3)cc2)N1`, the IC50 stood at 13.5 µM.

As to `CCSc1ccc(/C=C2\NC(=O)NC2=O)cc1`, the IC50 was 7.8 µM.

In the case of `O=C1NC(=O)/C(=C/c2ccc(-c3ccsc3)cc2)N1`, the IC50 is 6.4 µM.

As for `O=C1NC(=O)/C(=C/c2ccc(Cl)cc2)N1`, the IC50 was 18.2 µM.

`O=C1NC(=O)/C(=C/c2ccc(O)cc2)N1` [4-HYDROXYPHENYLMETHYLENE HYDANTOIN]: the IC50 was found to be 13.7 µM.

With `CCN(CC)c1ccc(/C=C2\NC(=O)NC2=O)cc1`, the IC50 is 4.2 µM.

As to `O[C@]12C=C(c3nccc4c3[nH]c3ccccc34)[C@@H]3CCN(CCCC/C=C\CC1)C[C@@]31C[C@@H]3/C=C\CCCCN3[C@H]12` [MANZAMINE A], the IC50 is 12.3 µM.

Turning to `CSc1ccc(/C=C2\NC(=O)NC2=O)cc1`, the IC50 was determined as 6.9 µM.

For the next assay, the system named is Rattus norvegicus. The experiment in a line: Antihyperglycemic activity in ip dosed Sprague-Dawley rat assessed as increase liver glycogen. It counts as functional, organism-based. The gist of the method:
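Female Sprague Dawley rats, six weeks old, about 200 g. Food and water removed 6 h before a single ip injection of 5, 15 or 25 mg/kg as the sodium salt in PBS pH 7.2, 0.5 mL/rat. PBS vehicle control, n=3 per group. Liver homogenized in 5% TCA, glycogen precipitated with ethanol, measured with anthrone at 620 nm. Mean ± SEM.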
Take `CCN(CC)c1ccc(/C=C2\NC(=O)NC2=O)cc1`: the Activity result was “Dose-dependent effect”.
